Delta blood pressure data for eleven compounds are collected here from ChEMBL document CHEMBL1121761, “Antihypertensive pyrrolo[1,2-c]quinazolines and pyrrolo[1,2-c]quinazolinones” (1981).

Holding throughout (format): functional, Artery
Assay [1] concerns Rattus norvegicus. As to the kind of experiment: Change in systolic blood pressure after 100 mg/kg oral administration in spontaneous hypertensive rats after 24 hr. In short, it runs like this: (§1)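 Male spontaneously hypertensive rats, four per dose, received oral doses suspended in 30% PEG 200, 10% PEG 400, 10% EtOH and 50% pH 7.50 phosphate buffer at 0.5 mL/100 g. A first dose of 100 mg/kg was followed by a second dose of 50 mg/kg. Tail-cuff systolic pressure was read before dosing and 2, 4 and 24 h after each dose. Postdose readings were compared with predose readings by paired Student's t test.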

For assay [2], the system named is Rattus norvegicus. As to the kind of experiment: Change in systolic blood pressure after 100 mg/kg oral administration in spontaneous hypertensive rats after 4 hr. In short, it runs like this: as §1
The subject of assay [3] is Rattus norvegicus. Description: Change in systolic blood pressure after 50 mg/kg oral administration in spontaneous hypertensive rats after 24 hr. The essentials:
as §1

The subject of assay [4] is Rattus norvegicus. Description: Change in systolic blood pressure after 50 mg/kg oral administration in spontaneous hypertensive rats after 2 hr. In short, it runs like this:
as §1

Assay [5] has as its system Rattus norvegicus. As to the kind of experiment: Change in systolic blood pressure after 100 mg/kg oral administration in spontaneous hypertensive rats after 2 hr. The essentials: as §1
Assay [6] concerns Rattus norvegicus. As to the kind of experiment: Change in systolic blood pressure after 50 mg/kg oral administration in spontaneous hypertensive rats after 4 hr. In short, it runs like this:
as §1

Assay [7] concerns Rattus norvegicus. Description: Change in systolic blood pressure after 33 mg/kg oral administration in spontaneous hypertensive rats after 2 hr. In short, it runs like this:
(§2)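 Reference agents were given orally to male SHR, four per dose, as a suspension in PEG 200/PEG 400/EtOH/pH 7.50 phosphate buffer vehicle at 0.5 mL/100 g. Systolic pressure was measured by tail cuff before dosing and at 2, 4 and 24 h after each dose. Predose and postdose levels were compared by paired Student's t test.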

Assay [8] deals with Rattus norvegicus. Description: Change in systolic blood pressure after 33 mg/kg oral administration in spontaneous hypertensive rats after 24 hr. In short, it runs like this:
as §2

For assay [9], the system named is Rattus norvegicus. Description: Change in systolic blood pressure after 33 mg/kg oral administration in spontaneous hypertensive rats after 4 hr. The essentials: as §2
In assay [10] the test system is Rattus norvegicus. Description: Change in systolic blood pressure after 12.5 mg/kg oral administration in spontaneous hypertensive rats after 24 hr. In short, it runs like this:
as §2

Assay [11] has as its system Rattus norvegicus. Description: Change in systolic blood pressure after 12.5 mg/kg oral administration in spontaneous hypertensive rats after 4 hr. In short, it runs like this: as §2
The subject of assay [12] is Rattus norvegicus. Description: Change in systolic blood pressure after 25 mg/kg oral administration in spontaneous hypertensive rats after 24 hr. The essentials: as §2
Assay [13] has as its system Rattus norvegicus. Description: Change in systolic blood pressure after 25 mg/kg oral administration in spontaneous hypertensive rats after 4 hr. The essentials: as §2
For assay [14], the system named is Rattus norvegicus. Description: Change in systolic blood pressure after 12.5 mg/kg oral administration in spontaneous hypertensive rats after 2 hr. In short, it runs like this: as §2
The subject of assay [15] is Rattus norvegicus. As to the kind of experiment: Change in systolic blood pressure after 25 mg/kg oral administration in spontaneous hypertensive rats after 2 hr. In short, it runs like this: as §2

Consider `Cc1cc2c3ccccc3nc(O)n2c1`, for which the Delta blood pressure in the assay with Rattus norvegicus [1] was 11; in the assay with Rattus norvegicus [2] it was 39; with Rattus norvegicus [3] it was 35; in the assay on Rattus norvegicus [4], 46.
Take `CCOC(=O)c1cc2c3cc(C#N)ccc3ncn2c1`: the Delta blood pressure worked out at 20 with Rattus norvegicus [1]; 20 in the assay with Rattus norvegicus [2]; 6.6 in the assay on Rattus norvegicus [3]; 11.6 in the assay on Rattus norvegicus [5]; 33 in the assay with Rattus norvegicus [6]; 21.6 with Rattus norvegicus [4].
Turning to `COc1ccc2c(c1)nc(O)n1cc(C)cc21`, the Delta blood pressure in the assay on Rattus norvegicus [1] amounted to 15; in the assay with Rattus norvegicus [2], 9; in the assay on Rattus norvegicus [3], 12; with Rattus norvegicus [5], 6; in the assay on Rattus norvegicus [6], 31; in the assay on Rattus norvegicus [4] it was 28.
`CCOC(=O)c1cc2c3ccccc3n(CCC#N)c(=O)n2c1`: the Delta blood pressure is 45 in the assay with Rattus norvegicus [1], 2 in the assay on Rattus norvegicus [2], 59 in the assay on Rattus norvegicus [3] and 19 in the assay on Rattus norvegicus [6].
In the case of `CCOC(=O)c1cc2c3cc(Cl)ccc3ncn2c1`, the Delta blood pressure worked out at 5 in the assay with Rattus norvegicus [1]; 16.3 in the assay with Rattus norvegicus [2]; 7.5 in the assay with Rattus norvegicus [3]; 17.5 in the assay with Rattus norvegicus [5]; 31.3 with Rattus norvegicus [6]; 13.8 in the assay on Rattus norvegicus [4].
With `CC(C)NCC(O)COc1cccc2ccccc12` (configuration not stated) [PROPRANOLOL], the Delta blood pressure in the assay on Rattus norvegicus [1] is 32.5; in the assay on Rattus norvegicus [7] it was 27.5; with Rattus norvegicus [8], 51.2; in the assay on Rattus norvegicus [2], 45; in the assay with Rattus norvegicus [9], 28.7; with Rattus norvegicus [5] it was 18.7.
As for `CC#Cc1c(C)cc2c3ccccc3nc(O)n12.Cl`, the Delta blood pressure with Rattus norvegicus [1] turned out to be 20.5; in the assay on Rattus norvegicus [2], 27; with Rattus norvegicus [3], 42; with Rattus norvegicus [6], 30.
On to `CCOC(=O)c1cc2n(c1)CN(C(=O)OCC)c1ccccc1-2`, for which the Delta blood pressure with Rattus norvegicus [1] worked out at 20; in the assay with Rattus norvegicus [2] it was 11.2; in the assay with Rattus norvegicus [3] it was 23.7; in the assay with Rattus norvegicus [5], 6.2; in the assay with Rattus norvegicus [6] it was 42.5; with Rattus norvegicus [4], 18.7.
Turning to `COc1cc2nc(N3CCN(C(=O)c4ccco4)CC3)nc(N)c2cc1OC` [PRAZOSIN], the Delta blood pressure in the assay on Rattus norvegicus [10] amounted to 13.7; with Rattus norvegicus [11] it was 48.2; with Rattus norvegicus [12], 41.2; in the assay with Rattus norvegicus [13], 76.2; in the assay on Rattus norvegicus [14], 40; in the assay on Rattus norvegicus [15] it was 56.2.
For the compound `CCOC(=O)c1cc2n(c1)CN(C)c1ccccc1-2`, the Delta blood pressure in the assay on Rattus norvegicus [1] amounted to 31; in the assay on Rattus norvegicus [3], 6.5; in the assay on Rattus norvegicus [5], 29; in the assay on Rattus norvegicus [6], 26.
Take `CCOC(=O)c1cc2n(c1)CN(CCC#N)c1ccccc1-2`: the Delta blood pressure in the assay on Rattus norvegicus [1] came to 1.2; in the assay with Rattus norvegicus [2], 11.3; in the assay with Rattus norvegicus [5], 13.8; with Rattus norvegicus [6], 38; with Rattus norvegicus [4], 33.
